Hits are enriched below; roughly 2.4% of the tested compounds scored in any of these assays.
dFosB act: activators of delta FosB homodimer, primary screen, biochemical, fluorescence polarization, TAMRA-CDK5 oligo, single point; purified delta FosB; percent of positive-control signal above neutral wells; activation, % at 25 µM; 0.99% of 340,000 active;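 active means mean activation above about 17%, with every replicate also reaching it, limit read from the data, passing the limit was not always enough; inconclusive means only one of the two conditions met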
HIV Env fusion: inhibitors of HIV-1 Env-driven cell-cell fusion, primary screen, HeLa-JRFL effector, CEM21 target cells, luciferase; inhibition, % at 12.3 µM; 1.1% of 360,000 active; AID 651610, 2012;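 active means mean replicate inhibition score of at least 50 and every replicate individually at or above 50; inconclusive means only one of the two criteria met; inactive means mean below 50 and not all replicates reaching 50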;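 further: 0% = plate neutral controls and 100% = maraviroc near 300 nM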
miR-122 sensor: miR-122 Renilla sensor signal increase in Huh7, primary screen, miR-122 inhibitor project, cell-based, single point, plate reader; Huh7 miR-122 Renilla luciferase sensor, 48 h; neutral wells = 0, positive control = 100; activation (reporter increase), % at 12.5 µM; 0.3% of 340,000 active; AID 602342, 2012;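 active means mean replicate activation score at least 90 and every replicate individually at or above 90; inconclusive means only one of the two criteria met; inactive means neither criterion met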;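 further: higher luciferase means less miR-122 activity so hits act as miR-122 inhibitors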
INS-1E GSIS act: GLuc luminescence reporter in INS-1E cells, primary screen for activators of glucose-dependent secretion of insulin. AID 743287, 2014. INS-1E GLuc reporter insulin secretion, 2-3 h. 0.61% of 370,000 active. activation, % at 16.6 µM;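 active means lowest replicate activation of at least 40%, so every replicate reaches that level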;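 further: 0% = median of neutral control wells and 100% = median of IBMX positive control wells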
Rtt109 Vps75: inhibitors of C. albicans Rtt109/Vps75 HAT, primary screen, biochemical, ThioGlo CoA-SH fluorescence, plate reader; AID 540336, 2011; 0.16% of 330,000 active; Histone acetyltransferase RTT109 (Candida albicans (strain SC5314 / ATCC MYA-2876)), …; inhibition, % at 34.9 µM; purified Rtt109/Vps75, 4 h;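 active means inhibition of at least 50% in every replicate; inconclusive means best replicate reaches 50% inhibition but some replicates fall short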
Target sequence (Q5AAJ8 whole entry, looked up): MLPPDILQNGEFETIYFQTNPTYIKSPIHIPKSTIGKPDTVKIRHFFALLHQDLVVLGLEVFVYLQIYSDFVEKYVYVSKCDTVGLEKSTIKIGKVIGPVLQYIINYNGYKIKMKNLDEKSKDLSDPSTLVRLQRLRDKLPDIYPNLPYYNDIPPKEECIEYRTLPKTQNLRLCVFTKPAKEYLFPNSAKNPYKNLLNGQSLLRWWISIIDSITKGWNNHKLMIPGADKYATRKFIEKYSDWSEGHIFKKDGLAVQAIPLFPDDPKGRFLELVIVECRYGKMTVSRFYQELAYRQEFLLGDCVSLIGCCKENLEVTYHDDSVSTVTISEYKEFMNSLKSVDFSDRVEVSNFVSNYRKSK
Cneo AK release: Cryptococcus neoformans cell lysis inducers, primary screen, AK release luminescence, single concentration. C. neoformans lysis, adenylate kinase release luminescence, 4 h; normalised: neutral wells 0, clomiphene wells 100. lysis activity, % at 15 µM. 0.2% of 360,000 active;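 active means mean lysis activity across replicates of at least 80%, whatever share of replicates individually reach that level; inactive means mean lysis activity below 80%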
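Material – Cryptococcus neoformans yeast cells · Quantity – 5 × 10^6 yeast cells/mL · Buffer or medium – YPD medium · Compound – single dose · Timing – 4 h static compound exposure, 37 °C, read 1 h post-reagent · Signal – adenylate kinase release luminescence · Read-out basis – lysis from increased AK signal · Benchmarks – Clomiphene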
* = called active by the depositor; [ ] = another dose, or the depositor's remark.

CC(C)NC(=O)N(C)C[C@@H]1Oc2ccc(NC(=O)C3CC3)cc2CC(=O)N([C@@H](C)CO)C[C@@H]1C was read as HIV Env fusion 59*[16.7 µM], miR-122 sensor 3[16.7 µM], INS-1E GSIS act 9 and Cneo AK release -1.
For COc1cc(CO)cc(I)c1O[C@H]1C=C(C(=O)NCCO)C[C@@H](N(CC2CCCCC2)C(=O)c2cc3ccccc3oc2=O)[C@@H]1O the results were HIV Env fusion -23[16.7 µM] and Cneo AK release 92*.
`C[C@@H]1CN([C@@H](C)CO)C(=O)Cc2cc(N(C)C)ccc2O[C@H]1CN(C)C(=O)Nc1ccc(C(F)(F)F)cc1` gave HIV Env fusion 31[16.7 µM], miR-122 sensor 0[16.7 µM], INS-1E GSIS act -16 and Cneo AK release 7.
Cc1sc2ncnc(N3CCC(C(=O)Nc4cc(S(C)(=O)=O)ccc4Cl)CC3)c2c1C was read as dFosB act 2, HIV Env fusion 92*, miR-122 sensor -8, INS-1E GSIS act 11, Rtt109 Vps75 2 and Cneo AK release 2.
`O=C(C[C@H]1C[C@@H]2c3cc(NC(=O)Nc4ccccc4)ccc3O[C@@H]2[C@@H](CO)O1)NC1CCCCC1` gave HIV Env fusion 13[16.7 µM], miR-122 sensor 3[16.7 µM], INS-1E GSIS act -16 and Cneo AK release 2.
Screening Nc1ccc(-c2nc3ccccc3s2)cn1 returned dFosB act -1, HIV Env fusion -56, miR-122 sensor -1, INS-1E GSIS act -2, Rtt109 Vps75 6 and Cneo AK release -3.
Cc1sc2ncn(CC(=O)N(CC(=O)NC3CCCC3)Cc3cccs3)c(=O)c2c1C was read as dFosB act -13, miR-122 sensor 123*, INS-1E GSIS act 3, Rtt109 Vps75 -2 and Cneo AK release -1.
`CCCCCc1c(-c2ccccc2OC)ncn1CCc1ccccc1OC` gave HIV Env fusion 69* and INS-1E GSIS act 9.
Screening COC(=O)[C@]1(Cc2ccccc2)N=C(c2ccc(OCCCO)cc2)O[C@@H]1c1ccccc1 returned HIV Env fusion 31[16.7 µM] and Cneo AK release 2.
For COc1ccc(S(=O)(=O)Nc2ccc3ccccc3c2)cc1C the results were dFosB act -5, HIV Env fusion 31, miR-122 sensor 109*, INS-1E GSIS act -20, Rtt109 Vps75 -7 and Cneo AK release 1.
C[C@H](CO)N1C[C@H](C)[C@H](CN(C)C(=O)NC2CCCCC2)OCCCC[C@H](C)Oc2ccc(NS(=O)(=O)c3ccccc3)cc2C1=O was read as HIV Env fusion -25[16.7 µM], miR-122 sensor -4[16.7 µM], INS-1E GSIS act -36 and Cneo AK release 0.
Screening C[C@@H]1CN([C@@H](C)CO)C(=O)c2cc(NS(=O)(=O)c3cn(C)cn3)ccc2O[C@@H](C)CCCCO[C@@H]1CN(C)C(=O)Nc1cccc2ccccc12 returned HIV Env fusion -7[16.7 µM], miR-122 sensor -1[16.7 µM], INS-1E GSIS act -5 and Cneo AK release -11.
Screening O=C(Nc1ccccn1)c1ccc(CN(c2ccccc2)S(=O)(=O)c2ccccc2)cc1 returned dFosB act -4, HIV Env fusion -21, miR-122 sensor -3, INS-1E GSIS act 14, Rtt109 Vps75 -6 and Cneo AK release 1.
For Cc1noc(C)c1NC(=O)Nc1ccc2c(c1)CC(=O)N([C@H](C)CO)C[C@@H](C)[C@H](CN(C)Cc1ccc(Cl)c(Cl)c1)O2 the results were miR-122 sensor 72[16.7 µM], INS-1E GSIS act -14 and Cneo AK release -2.
For COc1ccc2c3c(n(C)c2c1)[C@@H](CO)N(CC1CCOCC1)CC31CCN(Cc2nccs2)CC1 the results were HIV Env fusion -38[16.7 µM] and INS-1E GSIS act -17.
Screening C[C@@H]1CN([C@H](C)CO)S(=O)(=O)c2ccc(C3=CCCC3)cc2O[C@H]1CN(C)Cc1ccccc1 returned HIV Env fusion 33[16.7 µM], miR-122 sensor -8[16.7 µM], INS-1E GSIS act -8 and Cneo AK release 17.
C[C@@H]1CN([C@H](C)CO)S(=O)(=O)c2ccc(C3=CCCCC3)cc2O[C@H]1CN(C)Cc1ccncc1 was read as HIV Env fusion 37[16.7 µM], miR-122 sensor 7[16.7 µM], INS-1E GSIS act 0 and Cneo AK release -2.
For C[C@H](CO)N1C[C@H](C)[C@@H](CN(C)C)Oc2c(NC(=O)Cc3cn(C)c4ccccc34)cccc2C1=O the results were INS-1E GSIS act -9.
For Cc1ccc2c(c1)N(Cc1cccc(F)c1)C(=O)C(C)O2 (configuration not stated) the results were dFosB act -3, HIV Env fusion 11, miR-122 sensor -3, INS-1E GSIS act -21, Rtt109 Vps75 -3 and Cneo AK release -1.
`CO[C@@H](CN(C)Cc1ccc2c(c1)OCO2)[C@H](C)CN(C(=O)c1ccccc1)[C@@H](C)CO` gave INS-1E GSIS act 15 and Cneo AK release -1.
Screening CCN(C[C@H]1N[C@@](CC)(C(=O)OC)[C@H]2C(=O)N(Cc3ccccc3)C(=O)[C@@H]12)C(=O)Nc1ccc(OC)cc1 returned dFosB act -8, HIV Env fusion 87*, miR-122 sensor 0, INS-1E GSIS act 1, Rtt109 Vps75 0 and Cneo AK release 21.
`COc1ccc(C(=O)NCC(=O)OCC(=O)NC2CCCCCC2)cc1OC` gave dFosB act -3, HIV Env fusion -4, miR-122 sensor -7, INS-1E GSIS act 65*, Rtt109 Vps75 -18 and Cneo AK release 0.
`CC(C)CCN(N=O)[C@@H](Cc1ccccc1)CN(N=O)[C@@H](Cc1ccccc1)CN(C)N=O` gave dFosB act 2, HIV Env fusion 93*, INS-1E GSIS act -32, Rtt109 Vps75 6 and Cneo AK release -1.
Cc1ccc(NC(=S)NCc2ccc(F)cc2)cc1 was read as dFosB act -13, HIV Env fusion 10, miR-122 sensor 106*, INS-1E GSIS act -2, Rtt109 Vps75 -17 and Cneo AK release 3.
`CNC[C@@H](Cc1ccccc1)NC[C@@H](CC1CCCCC1)NCCCc1ccccc1` gave dFosB act 9, HIV Env fusion 103*, miR-122 sensor -21, INS-1E GSIS act 89*, Rtt109 Vps75 32 and Cneo AK release 3.
COC(=O)c1ccc(CNC(=O)CCc2c[nH]c3ccccc23)cc1 was read as dFosB act -5, HIV Env fusion -7, INS-1E GSIS act 50*, Rtt109 Vps75 0 and Cneo AK release -1.
`N#CN=CN1CC=C(c2ccc(Cl)cc2)CC1` gave HIV Env fusion 63* and INS-1E GSIS act 67*.
